Screening results as filed in PubChem.
Only some compounds are listed: those with a hit (about 3.7% of all), similar ones and a draw of the others.
EP2 modulator: modulates human prostaglandin E2 receptor EP2 signaling | EP2-expressing cells, cAMP HTRF FRET, PGE2 co-stimulation | induction, % at 25 µM | P43116 | hit rate 0.83% among 260,000;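 active = compounds whose cAMP rise, as percent of the full-agonist control response, exceeds 60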;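 note: rat C6 glioma line stably carrying human EP2 under a CMV promoter; the protocol text gives 20 µM as final concentration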
Target sequence (P43116 whole entry, looked up): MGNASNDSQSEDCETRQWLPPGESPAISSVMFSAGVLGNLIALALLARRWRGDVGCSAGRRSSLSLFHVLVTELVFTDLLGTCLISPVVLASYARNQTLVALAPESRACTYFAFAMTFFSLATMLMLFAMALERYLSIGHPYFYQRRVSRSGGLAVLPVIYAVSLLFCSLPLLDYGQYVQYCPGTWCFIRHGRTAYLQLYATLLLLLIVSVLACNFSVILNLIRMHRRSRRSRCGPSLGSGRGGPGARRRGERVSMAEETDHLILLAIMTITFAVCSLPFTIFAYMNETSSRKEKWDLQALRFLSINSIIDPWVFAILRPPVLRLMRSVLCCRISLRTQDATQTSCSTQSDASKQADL
CHO parental Ca: signal in parental CHO cells, OX1R antagonist counter-screen; parental CHO-K1, ATP-induced calcium, Fluo-8 fluorescence; inhibition, % at 5.6 µM; AID 463079; hit rate 0.63% among 330,000;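 active = inhibition above that plate's mean sample inhibition plus 3 SD, cut at about 26% in these data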
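Assay system: parental CHO cells; Read-out basis: percent inhibition of ATP-evoked calcium rise, normalized to controls; Benchmarks: ATP and no-ATP DMSO wells; Compound dosing: single nominal dose of 5.6 µM per compound; Signal: Fluo-8 calcium dye fluorescence; Also added: ATP as calcium-mobilizing challenge; Repeats: singlicate.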
OX1R antag-1: blocks the human orexin 1 receptor. OX1R-expressing cells, FRET antagonist read-out. AID 485270. hit rate 1.8% among 330,000. inhibition, % at 6.6 µM; in the data active = inhibition mostly above about 38%, no sharp cut-off; inactive = mostly below about 40%
GPR7 antag: antagonists of human GPR7 (neuropeptides B/W receptor 1) | P48145 | GPR7-expressing cells, fluorescence antagonist assay | inhibition, % at 4.4 µM | hit rate 1.1% among 290,000 | AID 1861; in the data active = inhibition above about 16%, passing the limit was not always enough;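 note: cells stimulated with the agonist NPW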
Target sequence (P48145 whole entry, looked up): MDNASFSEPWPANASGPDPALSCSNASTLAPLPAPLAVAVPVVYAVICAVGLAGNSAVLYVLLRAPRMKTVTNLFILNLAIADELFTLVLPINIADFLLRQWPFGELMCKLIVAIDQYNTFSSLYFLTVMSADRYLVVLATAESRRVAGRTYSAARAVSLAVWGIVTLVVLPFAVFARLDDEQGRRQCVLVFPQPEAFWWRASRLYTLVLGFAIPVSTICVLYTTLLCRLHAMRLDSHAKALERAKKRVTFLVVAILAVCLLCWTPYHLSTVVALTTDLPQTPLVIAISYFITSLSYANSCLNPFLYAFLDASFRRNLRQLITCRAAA
OX1R antag-2: human HCRTR1 antagonism; hit rate 0.43% among 330,000; CHO/OX1R cells, Fluo-8 calcium fluorescence, orexin A; O43613; inhibition, % at 5 µM;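 active = inhibition above its plate's threshold, mean inhibition of all tested compounds on the plate plus 3 SD, cut at about 37% in these data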
EP2 antag: inhibitors of human EP2 prostaglandin E2 receptor; P43116; C6 glioma cells expressing human EP2, cAMP TR-FRET; cells stimulated with saturating PGE2; inhibition, % at 25 µM; hit rate 0.52% among 260,000;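 active = percent inhibition above 40 after rounding to a whole number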;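 note: rat C6 glioma host cells with rolipram phosphodiesterase inhibitor present; the protocol text gives 20 µM as final concentration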
Hits are given with their value; - = inactive; . = no result shown; ! = repeats disagree.

SMILES | EP2 modulator | CHO parental Ca | OX1R antag-1 | GPR7 antag | OX1R antag-2 | EP2 antag
Nc1nc(-c2ccccc2)[nH]c(=O)c1N=O | - | - | 58.5 | - | - | -
O=C(Nc1ccc(N2CCCC2)cc1)c1ccc([N+](=O)[O-])cc1Cl | - | - | - | - | - | -
COC(=O)c1ccc(OCC(=O)c2ccccc2OC)cc1 | - | - | 45.3 | - | - | -
O=C1c2ccccc2C(Nc2cccnc2)N1Cc1ccccc1 (centres undefined) | - | - | - | - | - | -
O=C(O)CCC(=O)CCC(=O)c1ccccc1 | - | - | - | - | - | -
NS(=O)(=O)c1ccc(Oc2ccc(S(N)(=O)=O)cc2)cc1 | - | - | - | - | - | -
CCN(CC)C(=O)c1c(-c2ccccc2)oc2ccc(OC)cc12 | 64 | - | - | - | - | -
CSc1nnc(-c2ccccc2)c(-c2ccccc2)n1 | - | - | - | - | - | -
O=C(CSc1ccc(-c2cccs2)nn1)NCc1ccccc1Cl | - | - | 69.7 | - | - | -
CNc1oc(-c2ccc(C)cc2)nc1P(=O)(c1ccccc1)c1ccccc1 | 60.5 | - | - | - | - | -
Cc1cc(C)c(C(N)=O)c(SCC(=O)c2cc(C)n(-c3cc(C)on3)c2C)n1 | . | 31 | - | . | - | .
Cc1cnc(NC(=O)C2CCCO2)s1 (centres undefined) | - | - | - | - | - | -
COc1ccc(/C=C/c2c(-c3cccc(C)c3)oc3ccc(N4CCOCC4)cc23)cc1 | . | - | - | . | - | 40
CCCn1c(=N)c(C#N)cc2c(=O)n3ccccc3nc21 | - | - | 47 | - | - | -
O=C(O)c1ccccc1-c1ccccc1C(=O)Nc1ccc2c(c1)Cc1cc(F)ccc1-2 | - | . | . | . | . | 43.3
Cc1ccc(S(=O)(=O)OC2CCN(C)CC2)cc1 | - | . | . | . | . | 56
CCOc1nc(SCCOc2ccc(C)cc2)nc(N(C)C)n1 | - | - | - | - | - | -
Nc1cc(S(=O)(=O)C(F)(F)F)ccc1C(=O)O | - | - | - | - | - | -
CCC(=O)N/C(=N/c1nc(C)cc(C)n1)Nc1ccc(C)cc1 | . | - | - | - | - | .
c1coc(CNC2CCCCC2)c1 | - | - | - | - | - | -
S=c1nc2ccccc2c2nc(-c3ccccc3Cl)[nH]n12 | . | - | 57 | - | - | .
Nc1ncnc2nc[nH]c12.Nc1ncnc2nc[nH]c12.[Cl][Pt]([Cl])([Cl])[Cl] | - | . | . | . | . | 47
Cc1ccc(N2C(=O)c3cccc4cccc(c34)C2=O)cc1 | - | - | - | - | - | -
O=C1c2cccc3c(Cl)ccc(c23)C(=O)N1O | - | - | 52 | - | 53 | -
CC(=O)c1cn(-c2ccc([N+](=O)[O-])cc2)c(=O)n(C)c1=O | . | - | 39.4 | . | - | .
SMILES | EP2 modulator | CHO parental Ca | OX1R antag-1 | GPR7 antag | OX1R antag-2 | EP2 antag
Cc1cc(Cl)ccc1N=c1ssnc1Cl | - | - | - | - | - | 76
COc1cc(CNn2c(C)n[nH]c2=S)cc(Br)c1OCc1ccc(F)cc1 | - | - | - | - | - | -
Cc1ccc(CNC(=O)c2cc3c(=O)n4ccccc4nc3n(CC3CCCO3)c2=N)cc1 (centres undefined) | - | - | 66 | - | - | -
C/C(=N\Nc1ccc2ccccc2n1)c1ccccc1O | - | . | . | . | . | -
O=C1c2ccc(Oc3ccc([N+](=O)[O-])cc3)cc2C(=O)N1CCCO | . | - | - | - | - | .
COc1ccc(Nc2cnn(-c3nc4ccccc4s3)c(=O)c2Cl)cc1 | - | - | - | - | - | 60.9
NC1=NC(=O)/C(=C/c2cn(CCC(=O)O)nc2-c2ccc(Cl)cc2)S1 | - | - | - | - | - | -
Cc1ccc2c(c1)NC(C(C)(C)C)CO2 (centres undefined) | - | - | - | - | - | -
CC(OC(=O)c1oc2ccccc2c1CSC1CCCCC1)C(=O)NC(N)=O (centres undefined) | - | - | - | - | - | -
Cc1cc(C(=O)N/N=C/c2ccc([N+](=O)[O-])s2)n[nH]1 | - | - | 53 | - | - | -
Cc1ccc(C2NC(c3ccc(C)cc3)C([N+](=O)[O-])C(C)(C)C2[N+](=O)[O-])cc1 (centres undefined) | - | - | - | - | - | -
COc1ccc(Cn2c3ccc(OC)cc3c3nc4ccccc4nc32)cc1 | - | - | - | - | - | -
Cc1ccc(CSc2nnnn2C)cc1 | - | - | - | - | - | -
COCCn1c(=N)c(C(=O)NCC2CCCO2)cc2c(=O)n3cc(C)ccc3nc21 (centres undefined) | - | . | . | . | . | -
CCCNC(=O)CCCCn1c(=S)[nH]c2c([nH]c3ccc(OC)cc32)c1=O | - | - | - | - | - | -
CCNc1nc2nc3ccc(C)cn3c(=O)c2cc1C(=O)NCC1CCCO1 (centres undefined) | - | - | 64 | - | - | -
Cc1cc(C(=O)N/N=C/c2cc(Cl)cc([N+](=O)[O-])c2O)n[nH]1 | - | - | 66 | - | - | -
C=CCNC(=O)c1cc2c(=O)n3cc(C)ccc3nc2nc1NCC1CCCO1 (centres undefined) | - | - | 47 | - | - | -
O=P(OC1CCCCC1)(OC1CCCCC1)C(O)c1c(Cl)cccc1Cl (centres undefined) | - | - | 44.8 | - | - | -
Cc1cccc(NC(=S)N2CCN(Cc3ccccc3)CC2)c1C | - | - | - | - | - | -
CC(=O)c1cccc(NC(=O)c2ccc([N+](=O)[O-])o2)c1 | . | - | 57 | . | - | .
CC(C)(C)c1nc(Sc2ncccc2[N+](=O)[O-])n[nH]1 | - | - | - | - | - | -
CC(C)(C)NC(=O)CSc1nc2ccc(NC(=O)CSc3nnnn3Cc3ccccc3)cc2s1 | - | 37.3 | - | - | - | -
Cc1ccc(NC(=O)Nc2ccccc2)cc1[N+](=O)[O-] | - | - | - | 25 | - | -
Cc1cc2oc(C(=O)N(Cc3ccccc3)c3ccccn3)cc(=O)c2cc1Cl | - | - | - | - | - | -
SMILES | EP2 modulator | CHO parental Ca | OX1R antag-1 | GPR7 antag | OX1R antag-2 | EP2 antag
COc1ccc(NC(=O)c2cc3c(Cl)nc4ccccc4c3s2)cc1OC | - | - | 66.0 | - | - | -
CCc1cccc2[nH]c3cc([N+](=O)[O-])ccc3c12 | 65.2 | - | - | - | - | -
CCOC(=O)CC(=O)CSc1nc2c(C)ccc(C)c2cc1CC | 95 | . | . | . | . | -
CCc1ccc(-c2ccc(C(=O)O)c(C)n2)cc1 | - | - | - | - | - | -
COc1ccccc1C1CC(c2ccc(F)cc2)Nc2ncnn21 (centres undefined) | - | - | - | - | - | -
CC[C@H](Cn1nc(-c2ccc(F)c(F)c2)ccc1=O)NC(=O)CCc1c(C)noc1C | - | . | . | . | . | .
Cc1ccc2c(c1)[C@H]1[C@H](CO2)[C@H](c2ccccc2)[C@]2(C)C(=O)N(Cc3ccc(Cl)cc3)CC(=O)N12 | . | - | - | . | - | .
